# PPC-1+TRAIL kill – compounds killing PPC-1 cancer cells with TRAIL present, primary screen, TRAIL potentiator project, ATPLite luminescence, uHTS | PPC-1 cells + TRAIL, ATPLite viability luminescence | cell killing (% activity), % at 4 µM or 5 µM | 220,000 tested, 0.41% active | AID 1443, 2008;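 active = cell killing above 50% in the first pass at 4 µM, then a duplicate retest at 5 µM averaging 50% or more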
# FLuc act counter – FLuc activators, initial screening, artefact control for FLuc-dependent activation tests, biochemical, ATPlite luminescence. ATPlite luciferase biochemical, 10 min; 0 = ATP-free wells, 1 = DMSO control. activation factor at 10 µM. 200,000 tested, under 10 active;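 active = luciferase activation factor, scaled between plate controls, of at least 2 with compound at 10 µM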
# Target sequence (P08659 whole entry, looked up): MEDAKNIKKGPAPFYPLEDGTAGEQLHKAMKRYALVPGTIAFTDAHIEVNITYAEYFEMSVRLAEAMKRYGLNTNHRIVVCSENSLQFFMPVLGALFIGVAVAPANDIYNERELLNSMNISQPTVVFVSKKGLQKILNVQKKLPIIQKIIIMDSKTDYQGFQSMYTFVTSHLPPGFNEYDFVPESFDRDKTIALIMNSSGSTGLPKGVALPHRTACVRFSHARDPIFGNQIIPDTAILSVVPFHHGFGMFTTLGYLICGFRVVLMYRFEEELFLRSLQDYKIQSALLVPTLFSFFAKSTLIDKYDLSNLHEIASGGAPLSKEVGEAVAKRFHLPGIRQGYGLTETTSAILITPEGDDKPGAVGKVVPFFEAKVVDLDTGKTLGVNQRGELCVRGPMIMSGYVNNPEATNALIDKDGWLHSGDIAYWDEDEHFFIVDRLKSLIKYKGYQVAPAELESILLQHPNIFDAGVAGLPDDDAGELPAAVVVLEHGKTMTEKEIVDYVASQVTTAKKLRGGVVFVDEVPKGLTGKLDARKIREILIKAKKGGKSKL
#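 Material: Luciferase/luciferin reagent mix; Doses: test compounds dosed from 2 mM stocks in 100% DMSO; Schedule: 10 min incubation after luciferase reagent addition, room temperature; Measured by: luminescence from luciferase reaction; Read-out: luminescence gain marking luciferase activators.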
# C8 TRAIL sens – viability loss with TRAIL in NB7+C8 cells, primary screen, TRAIL sensitizer project, cell-based, ATPlite luminescence; inhibition (viability loss, TRAIL sensitization), % at 10 µM; 360,000 tested, 1% active; AID 624354, 2012;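 active = compounds causing at least 50% loss of cell viability in the single-dose screen, relative to plate controls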
# FLuc inhib CS – firefly luciferase enzyme inhibitors, primary screen, artefact control for luciferase-based inhibitor screens, biochemical, luminescence, ATPLite; 200,000 tested, 1.5% active; Luciferin 4-monooxygenase (Photinus pyralis), P08659; 10 min; inhibition, % at 10 µM;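 active = inhibition above about 50% when tested at 10 µM, limit read from the data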
# PPC1 cytotox – cytotoxicity in PPC-1 cells, confirmation, cytotoxicity control for TRAIL apoptosis potentiator project, cell-based, ATP content luminescence; AID 1447, 2008; cytotoxicity, % at 5 µM; shares compounds with PPC-1+TRAIL kill; PPC-1 viability, ATPlite luminescence, overnight; 1,200 tested, 50% active;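 active = reconfirmed compounds whose average cytotoxicity reaches 50% or more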
# Numbers stand for hits; - = inactive; . = not tested or not shown. A selection: hits, their analogues and other compounds. The true share with any hit is near 1.5%.
SMILES,PPC-1+TRAIL kill,FLuc act counter,C8 TRAIL sens,FLuc inhib CS,PPC1 cytotox
CCS(=O)(=O)c1ccc2c(c1)N(S(C)(=O)=O)CC(C(=O)NCc1ccccc1OC)O2 (centres undefined),-,-,-,-,.
O=C1OCCC1Sc1nnc(-c2ccc(O)cc2)o1 (centres undefined),-,-,-,-,.
Cc1nc2sc(-c3ccccc3)cc2c(=O)n1N,-,.,60.3,.,-
CC(=O)OCn1ncc(N2CCOCC2)c(Br)c1=O,.,.,-,.,.
Nc1nc(CSCc2ccccc2)nc(N2CCOCC2)n1,-,-,-,-,-
C[C@H](NC(=O)c1ccccc1Cl)C(=O)Nc1ccccc1F,.,.,-,.,.
COc1ccc2nc(N3CCCC(C(=O)NCCc4ccc(OC)c(OC)c4)C3)sc2c1 (centres undefined),.,.,-,.,.
Cc1ccc(C(=O)CN2C(=O)c3ccccc3S2(=O)=O)cc1,-,.,-,.,-
Cc1cc(SC(C)C(=O)O)nc2ccccc12 (centres undefined),-,-,-,-,.
O=c1c2ccccc2ncn1C1CCCCC1,-,-,-,-,.
COc1cccc(N2CCN(c3ncnc4c3[nH]c3ccc(F)cc34)CC2C)c1 (centres undefined),63,-,95,-,63
Cc1ccc(NN2C(=O)C=C(c3ccc(Cl)cc3)C2=O)cc1,-,-,-,-,-
O=Nc1c2cc(-c3ccccc3)[nH]nc-2c2ccccc12,73.5,-,72.0,87.0,74.9
O=C(Nc1ccc([N+](=O)[O-])cc1)C(=O)Nc1cccc(C(=O)O)c1,74.8,.,85.9,.,69.8
CCN(C(=O)CN1C(=O)S/C(=C\c2ccccc2Cl)C1=O)C1CCS(=O)(=O)C1 (centres undefined),.,.,-,.,.
O=C(CCCn1c(=O)[nH]c2cc(Cl)ccc2c1=O)N1CCN(c2ccc([N+](=O)[O-])cc2)CC1,-,-,-,-,.
O=C(ONC(=O)C1CCCCC1C(=O)NOC(=O)c1ccccc1)c1ccccc1 (centres undefined),.,.,-,.,.
COc1ccc(C(=O)N2CCN(c3ncnc4c(-c5ccccc5)nsc34)CC2)cc1,-,-,-,-,.
Cc1c(NC(=O)OCCNC(=O)COc2ccc(Cl)cc2Cl)sc(=S)n1C,-,-,-,-,.
CCSc1ccc(-c2ccc(C)cc2)nn1,50.4,-,57.0,87.7,51.0
COc1cccc(C(=O)N2CCC(CCC(=O)Nc3cccc(C)c3)CC2)c1,.,.,-,.,.
C(=C\c1nc2ccccc2[nH]1)/c1ccccc1,88,-,86,94,88
Cc1cccc(NS(=O)(=O)c2cc(C(=O)N3CCc4ccccc4C3)ccc2Cl)c1C,-,-,-,-,-
CCOc1cc(/C=N/Nc2nncc(-c3ccccc3)n2)ccc1O,-,-,-,-,.
COC(=O)c1cccc(S(=O)(=O)N2CCC(C)CC2)c1,-,-,-,-,.
SMILES,PPC-1+TRAIL kill,FLuc act counter,C8 TRAIL sens,FLuc inhib CS,PPC1 cytotox
CCOc1ccc(-c2nc3ccccc3c(=O)o2)cc1,54,-,68,68,56
CC(=O)c1cccc(NC(=O)c2ccccc2OCc2ccc(F)cc2)c1,.,.,-,.,.
COc1ccc(N/N=C/c2c(C(=O)O)ccc3ccccc23)cc1,-,.,-,.,-
O=C(/C=C/c1cccs1)Nc1ccncc1,-,-,-,-,.
CCCCNC(=O)CCC(=O)Nc1ccc2nc(N3CCC(C)CC3)cc(C)c2c1,-,-,-,-,-
O=C(Nc1nc(-c2ccccn2)cs1)C12CC3CC(CC(O)(C3)C1)C2,-,-,59.6,82.6,-
CCOc1cc(NC(=O)c2ccccn2)c(OCC)cc1NC(=O)c1ccccc1,.,-,-,-,.
COc1ccc(-c2cc3nc(C)n(N)c(=O)c3s2)cc1,89,.,86,.,90
O=C(Nc1ccc(N2CCOCC2)cc1)c1ccncc1,-,-,-,-,.
Cc1cccc(C(=O)NCC(=O)OCC(=O)c2cc(C)n(CC3CCCO3)c2C)c1 (centres undefined),-,-,-,-,.
O=C(O)c1ncc(-c2ccccc2)cn1,-,-,-,-,.
COc1cccc(-c2cc(C(=O)Nc3cccc(O)c3)no2)c1,55.8,-,69.8,83.3,54.6
CCN(Cc1nc2cc(Cl)ccc2c(=O)[nH]1)C(=O)c1cc2c(s1)CCCCC2,.,.,-,.,.
O=C(Nc1ccc(N2CCOCC2)cc1)c1cnsn1,73.1,-,70.9,89.8,71.0
N/C(=N\OC(=O)c1ccccc1)c1ccccn1,-,-,-,96.0,51.6
COC(=O)[C@H](CCSC)NC(=O)N1CCC(C)CC1,-,-,-,-,-
Cc1cc(C(=O)COC(=O)c2ccc(Br)o2)c(C)n1C,-,-,-,-,.
C#CC(=O)N(c1cc(OC)ccc1OC)C(C(=O)NC1CCCC1)c1cccs1 (centres undefined),97.8,-,91.1,-,97.6
Cn1cnnc1SCCn1c(N2CCCCC2)nc2c1c(=O)[nH]c(=O)n2C,-,-,-,-,-
COc1ccc(-n2c(C)cc(/C=C3/SC(=O)N(CC(=O)N4CCOCC4)C3=O)c2C)cc1,-,-,-,-,.
Cc1cc(N)c2cc(NC(=O)/C=C/c3ccccc3Cl)ccc2n1,97.5,.,95.0,.,96.8
Cc1ccc(CNC(=O)/C=C/c2cccs2)cc1,-,-,-,-,.
O=C(O)c1ccc(N2C(=O)CC(SC(=Nc3ccccc3)Nc3ccccc3)C2=O)cc1 (centres undefined),-,-,-,-,.
COc1ccc(N(C(=O)c2ccco2)C(C(=O)NC2CCCCC2)c2cccs2)cc1OC (centres undefined),-,-,-,-,.
C(=N\Nc1nc2ccccc2s1)/c1ccccn1,69,.,.,.,73
SMILES,PPC-1+TRAIL kill,FLuc act counter,C8 TRAIL sens,FLuc inhib CS,PPC1 cytotox
COc1ccc(C(=O)Nn2c(SCC(=O)NCc3ccco3)nc3ccccc3c2=O)cc1,-,-,-,53.5,-
COc1cc2cnc(-c3ccccc3)cc2cc1OC,.,.,-,.,.
CN(N=O)c1ccc(CC2CCc3ccccc32)cc1 (centres undefined),.,.,-,.,.
CC1C(=O)NN=C1C(=O)N/N=C\C(Br)=C\c1ccccc1 (centres undefined),78.4,-,73.9,95.4,79.0
CCOC(=O)c1sc(=S)n(-c2ccc(OC)cc2)c1C,-,.,-,.,.
Cc1cccc(C)c1NC(=O)CNC(=O)c1cn(-c2ccccc2)nc1-c1ccccc1,.,.,-,.,.
CCOc1ccc2nc(NC(=O)c3ccccn3)sc2c1,84,.,82,.,81
CCc1ccccc1N(CC(=O)Nc1cccc(N(C)S(C)(=O)=O)c1)S(C)(=O)=O,-,-,-,-,-
Cc1ccc(NC(=O)c2c(C)noc2C)cc1,-,-,-,-,-
CC(C)(C)C1=C(C#N)C(c2cc3c(cc2Br)OCO3)C(C#N)=C(N)O1 (centres undefined),-,-,-,-,-

# Compound activity from PubChem.
